Among the data in ChEMBL document CHEMBL1914423, “New imidazo[2,1-b]thiazole derivatives: synthesis, in vitro anticancer evaluation, and in silico studies” (Eur J Med Chem, 2011) are IC50 values, retold here.

This assay can be described thus: Antiproliferative activity against human A375P cells after 48 hrs by MTT assay. It is filed as functional, cell-based. In a few lines:
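A375P cells in DMEM with 10% FBS at 37 °C, 5% CO2. Seeded at 5×10³ cells/well, held 24 h, then treated with 12-point 3-fold serial dilutions for 48 h. Viability by MTT reduction. IC50 values are means of triplicate experiments.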
In general terms: Formazan colour is commonly taken as a measure of viable cells.

pIC50: −log10 of the molar value.

`COc1cccc(-c2nc3sccn3c2-c2ccnc(NCCNC(=O)Nc3cc(C(F)(F)F)cc(C(F)(F)F)c3)n2)c1`: the pIC50 is 5.37.
Compound `CNC(=O)c1cc(Oc2ccc(NC(=O)Nc3ccc(Cl)c(C(F)(F)F)c3)cc2)ccn1` [SORAFENIB] gave a pIC50 of 5.25.

What is called pIC50 is the IC50 on a negative log10 scale, so that one unit is a factor of ten.
